In data set [1] the target is Adenosine receptor A2a (Homo sapiens, UniProt P29274). Briefly: Displacement of [3H]-[…] from human adenosine A2A receptor expressed in HEK293 cells after 1 hr by scintillation counting. In kind it is cell-based.
Data set [2] in a line: Cytotoxicity against human SH-SY5Y cells after 72 hrs by MTT assay. It is filed as cell-based. The method, boiled down:
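SH-SY5Y neuroblastoma cells grown in DMEM with 2 mM L-glutamine, streptomycin/penicillin, 1 mM non-essential amino acids, 10% heat-inactivated FBS, 37 °C, 5% CO2. Seeded 2000 cells/well, serum-starved 24 h to synchronise, then exposed to various compound concentrations (<0.1% DMSO) for 72 h; growth read by colorimetric MTT assay; CC50 reported.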
(Formazan colour is commonly taken as a measure of viable cells.)

13 compounds from ChEMBL document CHEMBL3739367, “Design and synthesis of fused tetrahydroisoquinoline-iminoimidazolines” (Eur J Med Chem, 2015) can be followed below.

Where only a bound is given, the exact number is not on record here.

Sequence of Adenosine receptor A2a (P29274 whole entry): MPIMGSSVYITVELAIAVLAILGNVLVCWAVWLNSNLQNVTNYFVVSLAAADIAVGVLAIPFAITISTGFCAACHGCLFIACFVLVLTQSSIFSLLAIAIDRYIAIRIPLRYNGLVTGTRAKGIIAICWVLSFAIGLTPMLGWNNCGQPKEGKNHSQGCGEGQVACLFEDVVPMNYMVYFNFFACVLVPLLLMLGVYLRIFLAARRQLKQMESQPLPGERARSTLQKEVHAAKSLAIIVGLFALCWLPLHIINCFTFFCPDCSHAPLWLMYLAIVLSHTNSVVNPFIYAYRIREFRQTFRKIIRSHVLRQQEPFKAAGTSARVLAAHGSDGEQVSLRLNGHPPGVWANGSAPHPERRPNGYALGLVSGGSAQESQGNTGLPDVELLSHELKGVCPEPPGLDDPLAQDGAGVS

By Ki is commonly meant a measure of affinity in units of concentration, obtained from inhibition or displacement. Higher therefore signals weaker binding. The term CC50 denotes the concentration that lowers cell viability or growth by half. Read a low CC50 as harm at low concentration. In data set [1], `CCCCCCN1C[C@@H]2Cc3ccccc3CN2C1=N` returned a Ki greater than 200 µM. For the same compound, the CC50 at 72 h in data set [2] is greater than 100 µM.

Regarding `N=C1N[C@@H](Cc2ccc(F)cc2)CN1Cc1ccccc1`, in data set [1], the Ki is greater than 200 µM. The same compound registered a 50% cytotoxic concentration (CC50) at 72 h in data set [2] greater than 100 µM.

`N=C1N[C@@H](Cc2ccc(O)cc2)CN1Cc1ccccc1` gave a Ki in data set [1] greater than 200 µM. In addition, the 50% cytotoxic concentration (CC50) at 72 h in data set [2] is greater than 100 µM.

The compound `C[C@H]1CN(Cc2ccccc2)C(=N)N1` showed an inhibitory constant (Ki) in data set [1] greater than 200 µM. The half-maximal cytotoxic concentration (CC50) at 72 h in data set [2] was greater than 100 µM.

In data set [1], `N=C1N(CCN2CCOCC2)C[C@@H]2Cc3ccccc3CN12` had a Ki greater than 200 µM. The compound also showed a CC50 at 72 h in data set [2] greater than 100 µM.

`N=C1N(CCCCc2ccccc2)C[C@@H]2Cc3ccccc3CN12`: the inhibitory constant (Ki) in data set [1] amounted to 35 µM. In addition, the CC50 at 72 h in data set [2] is greater than 100 µM.

Consider `N=C1N(CCc2ccccn2)C[C@@H]2Cc3ccccc3CN12`, for which, in data set [1], the inhibitory constant (Ki) was greater than 200 µM. In data set [2], this compound showed a CC50 at 72 h greater than 100 µM.

In data set [1], `N=C1N(Cc2ccccc2)C[C@@H]2Cc3ccccc3CN12` had a Ki of 64 µM. For the same compound, the 50% cytotoxic concentration (CC50) at 72 h in data set [2] is greater than 100 µM.

Take `O=C1[C@@H]2Cc3ccccc3CN2C(=O)N1Cc1ccccc1`: the inhibition constant (Ki) in data set [1] amounted to 44 µM. Further, in data set [2], the half-maximal cytotoxic concentration (CC50) at 72 h was greater than 100 µM.

`N=C1N[C@@H](Cc2ccccc2)CN1Cc1ccccc1` came in with an inhibitory constant (Ki) in data set [1] greater than 200 µM. The compound also came in with a half-maximal cytotoxic concentration (CC50) at 72 h in data set [2] greater than 100 µM.

In data set [1], `COc1ccc(C[C@H]2CN(Cc3ccccc3)C(=N)N2)cc1` came in with a Ki greater than 200 µM. For the same compound, the CC50 at 72 h in data set [2] was greater than 100 µM.

In turn, `N=C1N(Cc2ccccc2)C[C@@H]2CCCCN12` showed a Ki in data set [1] greater than 200 µM. Moreover, the CC50 at 72 h in data set [2] was greater than 100 µM.

In data set [1], `CN1C(=N)N(Cc2ccccc2)CC1Cc1ccccc1` (racemic) gave a Ki greater than 200 µM. The same compound had a CC50 at 72 h in data set [2] greater than 100 µM.
